Compound activity from PubChem.
Sampled rows, rich in hits. Any-hit rate of the full collection: about 2.4%.
Runt-CBFb FRET: blocks binding of human RUNX1 Runt domain to CBFb; actives 0.46% (n = 220,000); inhibition, % at 20 µM; Cerulean-Runt/Venus-CBFb FRET ratio 530/480, 1 h; AID 1496; Q01196+Q13951;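 active means inhibition over about 50% at 20 µM in the single-dose screen, limit read from the data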;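 further: 0% = DMSO wells and 100% = excess unlabeled CBFb competitor control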
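Doses: 20 µM compound in 1% DMSO | Material: Cerulean-labeled Runt domain protein | Amount: Each fluorescent fusion protein 100 nM | Schedule: Two 1 h room-temperature incubations shielded from light | Measured by: FRET fluorescence | Evaluation: Loss of energy transfer signal | Controls: Unlabeled CBFb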
MEX-5 binding: C. elegans MEX-5 TCR-2 RNA binding activity; Q9XUB2; MEX-5/FITC-TCR2 RNA binding, fluorescence polarization; active compounds read low; activity score (negative = inhibition of binding), % at 10 µM; actives 0.38% (n = 300,000); AID 1832;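 active means inhibition past about -25% in most replicates, and total fluorescence under double the plate's negative control median, limit read from the data; inconclusive means replicates evenly split on the limit, or fluorescence at least double controls; inactive means too little inhibition in most replicates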;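 further: 0% = DMSO and -100% = 5 µM competing unlabeled TCR2 RNA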
Target sequence (Q9XUB2 whole entry, looked up): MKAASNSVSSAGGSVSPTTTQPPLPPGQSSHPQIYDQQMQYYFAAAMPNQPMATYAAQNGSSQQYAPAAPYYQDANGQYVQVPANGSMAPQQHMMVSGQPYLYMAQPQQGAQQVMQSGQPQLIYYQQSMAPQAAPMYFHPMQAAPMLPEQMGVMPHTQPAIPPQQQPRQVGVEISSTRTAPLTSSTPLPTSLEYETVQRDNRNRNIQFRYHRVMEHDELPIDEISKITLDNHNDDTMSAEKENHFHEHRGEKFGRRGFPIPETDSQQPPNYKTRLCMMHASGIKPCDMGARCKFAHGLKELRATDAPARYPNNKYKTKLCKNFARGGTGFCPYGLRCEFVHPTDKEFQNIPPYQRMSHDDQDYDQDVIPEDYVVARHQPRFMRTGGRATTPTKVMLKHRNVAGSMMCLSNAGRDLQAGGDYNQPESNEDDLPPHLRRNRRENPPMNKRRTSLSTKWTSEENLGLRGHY
LANA-H2B inh: blocks KSHV LANA binding to histone H2A/H2B; Q9QR71; cell-free LANA-H2A/H2B peptide, fluorescence polarization; inhibition, % (no concentration beside the values); actives 0.6% (n = 320,000); AID 2629; in the data active means inhibition mostly above about 10%, no sharp cut-off; inactive means mostly below about 6.7%
EBV gp42 block: blocks Epstein-Barr virus glycoprotein 42 binding; AID 1085; Q1HVG2; inhibition, % (tested at 21.74 µM); Fluorescence polarization binding assay, mP read-out; actives 0.42% (n = 220,000); in the data active means inhibition above about 50%
Target sequence (Q1HVG2 whole entry, looked up): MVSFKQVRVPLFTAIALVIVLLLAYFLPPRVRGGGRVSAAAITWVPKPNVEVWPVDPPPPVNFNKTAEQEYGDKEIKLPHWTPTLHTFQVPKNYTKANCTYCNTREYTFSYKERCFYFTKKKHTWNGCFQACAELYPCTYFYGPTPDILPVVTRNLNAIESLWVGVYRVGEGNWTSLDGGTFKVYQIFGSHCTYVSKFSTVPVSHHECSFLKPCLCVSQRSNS
RanGTP-Imp inh: inhibitors of RanGTP-importin-beta interaction, primary screen, biochemical, FRET, CFP-Ran, YFP-importin-beta, homogeneous; inhibition, % (concentration not given with the values); cell-free CFP-Ran/YFP-importin-beta FRET ratio; AID 2216; actives 1.1% (n = 300,000);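 active means more than half of the replicate wells show a fall in the fluorescence ratio signal beyond about 16%, limit read from the data, passing the limit was not always enough; inconclusive means exactly half of the replicate wells pass the set limit; inactive means fewer than half of replicates pass the limit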;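 further: 0% = DMSO wells and 100% = Ran loaded with GDP instead of GTP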
Runt-SMMHC FRET: Runt domain-CBFb-SMMHC interaction inhibition; Q01196+Q13951; Cerulean-Runt/Venus-CBFb-SMMHC FRET ratio 530/480, 1 h; inhibition, % at 20 µM; actives 0.74% (n = 220,000); AID 1434;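 active means mean inhibition across duplicate retests at 20 µM reaching about 50%, limit read from the data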;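 further: 0% = DMSO wells and 100% = wells with excess untagged CBFb-SMMHC; inhibitors lower the FRET ratio by blocking Runt binding to CBFb-SMMHC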
* hit, by the source's call; ? = inconclusive; . = no result given; + = active, no number; ! = not confirmed by another sample.

SMILES | Runt-CBFb FRET | MEX-5 binding | LANA-H2B inh | EBV gp42 block | RanGTP-Imp inh | Runt-SMMHC FRET
COc1ccc(-c2nc(C(=O)O)cs2)cc1OC | 0 | 1 | 0 | -15 | 3 | -1
Cc1c(NC(=O)c2cccc(NC(=O)Cc3ccc(F)cc3)c2)c(=O)n(-c2ccccc2)n1C | . | . | 3 | . | . | .
Cc1cc(C)c(NC(=O)CS)c(Cl)c1 | 11 | 1 | 18* | -7 | -1 | -1
O=C(Cc1ccccc1[N+](=O)[O-])NCCCN1CCOCC1 | 0 | -1 | + | -2 | 5 | 2
CC(=O)N/N=C(\C)CC(=O)NC(C)(C)C | 1 | -7 | 4 | -44 | -3 | 0
COc1cccc2c1C(=O)c1c(O)c3c(c(O)c1C2=O)C[C@@](O)(C(=O)CO)C[C@@H]3O[C@H]1C[C@H](N)[C@@H](O)[C@H](C)O1 | . | ? | 27* | . | -25 | .
Cc1ccc2c(c1)[C@H]1[C@H](CO2)[C@H](c2ccccc2)[C@]2(C)C(=O)NCC(=O)N12 | . | . | 4 | . | . | .
O=C(O)Cc1ccc(O)c(F)c1 | 0 | 2 | 47*! | 0 | 3 | 6
CCCCOC(=O)C(C#N)c1nc2ccccc2nc1N1CCN(Cc2ccc3c(c2)OCO3)CC1 (stereo not drawn) | 43 | -3 | -3 | 1 | . | 75*
C=CCn1c(=S)[nH]c2ccccc2c1=O | -4 | . | 16* | -8 | . | 7
CCc1c(C)c(C#N)c2nc3ccccc3n2c1NCc1ccccn1 | 32 | -4 | 1 | 1 | 12 | 65*
CCCCC(=O)NC(=S)Nc1cccc(NC(=O)c2ccco2)c1 | -2 | 1 | 3 | 6 | -5 | 1
Cc1cccn2c(=O)c3cc(C(=O)NCc4cccnc4)c(=N)n(CC4CCCO4)c3nc12 (stereo not drawn) | . | -10 | -10 | . | 180* | .
CCN(Cc1ccccc1)c1ccc(/C=N/N=C(N)N)cc1 | -3 | -3 | -1 | -6 | 38* | 6
COc1ccc(/C=N/NC(=O)c2cc(=O)[nH]c3ccccc23)cc1OC | -3 | 1 | -3 | 3 | 3 | 1
CCCCC1=CC2=CC(=O)C(C)(OC(=O)c3ccc(Cl)nc3)C(=O)C2=CO1 (stereo not drawn) | . | -29* | 2 | . | -27 | .
COC(=O)C1=CN(Cc2ccc(F)cc2)C=C(C(=O)OC)C1c1ccc(O)c(OC)c1 | . | 1 | 1 | . | 10 | .
COC(=O)CC#N | . | . | + | . | . | .
Cc1nc(Cl)c2c(n1)NC1=C(O2)C(=O)CCC1 | -44 | ? | 16 | 136* | -2 | 73*
C#C[C@]1(O)CC[C@H]2[C@@H]3CCc4cc(O)ccc4[C@H]3CC[C@@]21C | -2 | -9 | -14 | -5 | 5 | 1
COc1ccccc1/C=C/C=C1\Oc2c(ccc(O)c2CN2CCN(CCO)CC2)C1=O | -362 | ? | -28 | -103 | -431 | -170
CC1(C)CC2(CCO1)N1CC3(C)CN2CC(C)(C1)C3O (stereo not drawn) | 1 | 2 | -1 | -8 | 2 | 3
CCN1CCc2nc(NC(=O)c3ccccc3)sc2C1 | 44 | -2 | -3 | -18 | 53* | 109*
CC(=O)c1ccc(N=Nc2ccc(N)cc2)cc1 | -3 | -3 | -5 | -11 | -1 | -2
COc1ccc(CCNC(=O)c2cnccn2)cc1 | 3 | -3 | 0 | -6 | 2 | 0
SMILES | Runt-CBFb FRET | MEX-5 binding | LANA-H2B inh | EBV gp42 block | RanGTP-Imp inh | Runt-SMMHC FRET
Cc1cc(C(=O)CN2C(=O)NC3(CCCCC3C)C2=O)c(C)n1Cc1cccs1 (stereo not drawn) | 0 | -1 | 5 | -18 | 4 | 4
CCC(=O)N(CCC1(c2ccccc2OC)CCOC(C(C)C)C1)Cc1ccco1 (stereo not drawn) | -6 | . | 0 | -6 | 2 | 0
Cc1[nH]c(=S)[nH]c(=O)c1CCCO | -1 | 1 | 18* | -9 | -1 | 0
CCCCOC(=O)c1ccc(N=Nc2c(C)c(C#N)c(O)[nH]c2=O)cc1 | -20 | -63* | -7 | -35 | -2 | -35
COc1ccc(C(=O)CSc2nc3[nH]ncc3c(=O)[nH]2)cc1 | 0 | -2 | 5 | -9 | 3 | 10
O=C(Nc1cc([N+](=O)[O-])ccc1F)C1CC1 | 0 | -2 | 29* | -3 | 1 | -1
CCC(=O)N1CC2(C)CN(C(=O)CC)CC(C)(C1)C2 | -1 | 2 | 1 | -13 | 17* | 3
CC(C)(C)Nc1c2ccccc2nc2ccccc12 | . | -1 | -1 | . | 28* | .
Cn1c(SCC(=O)Nc2ccc3nc(SCC(=O)N4CCCC4)sc3c2)nnc1-c1ccccc1 | -1 | 2 | 3 | 83* | 3 | -2
O=C(NCC1COc2ccccc2O1)c1cccc(S(=O)(=O)N2CCOCC2)c1 (stereo not drawn) | . | . | 26* | . | . | .
COc1ccc(NC(=O)C2CCCN2S(=O)(=O)c2ccc3c(c2)CC(C)N3C(C)=O)cc1OC (stereo not drawn) | . | 0 | 3 | . | -3 | .
CCC(C)[C@H](NC(=O)C1CC(=O)N(c2ccc3c(c2)OCCO3)C1)C(=O)N1CCCCC1 (stereo partly drawn) | . | 1 | 1 | . | -3 | .
CC(=O)Oc1ccccc1-c1nc(C)nc(N(C)C(C)=O)n1 | -1 | 0 | 44* | -12 | -3 | -4
Cc1ccc(N2C(=O)/C(=C/c3cccnc3)SC2=S)cc1 | 14 | -2 | -3 | -26 | -5 | 1
CCOc1ccccc1CN1CCNC(=O)C1CC(=O)N(C)CCc1ccccn1 (stereo not drawn) | . | -3 | 1 | . | 3 | .
CN(C)C(=O)Oc1ccc[n+](C)c1 | -1 | 0 | 74*! | -16 | -2 | 2
CCN1C(=NCCc2cccs2)N[C@@H](c2cccs2)C(C(=O)OC)=C1C | . | -2 | 0 | . | 31* | .
CCCCn1c(N)c(N(CCOC)C(=O)Cn2c(=O)oc3ccccc32)c(=O)[nH]c1=O | . | -1 | 1 | . | 0 | .
N=c1c(C(=O)NCC2CCCO2)cc2c(=O)n3ccccc3nc2n1C1CCCC1 (stereo not drawn) | . | -2 | 0 | . | 186* | .
Cc1ccc(S(=O)(=O)NC23CC4CC(CC(C4)C2)C3)cc1 | . | . | -2 | . | . | .
Cc1cccc(C(C)C)c1NC(=O)Cc1ccc(S(=O)(=O)N2CCOCC2)s1 | . | 2 | -1 | . | 3 | .
CC(C)(C)OC(=O)NCc1ccc(CNC(=O)c2nc[nH]c2C(=O)N2CCN(C(=O)OC(C)(C)C)CC2)cc1 | . | . | 4 | . | . | .
COc1ccc(/C=N/NC(=O)CN2CCSCC2)cc1C | 0 | 1 | -7 | 6 | -1 | -1
CCCCc1cc(=O)oc2cc(OCC(=O)N3CCOCC3)ccc12 | . | 0 | 5 | . | 0 | .
Fc1cccc(NCCc2c[nH]c3ccccc23)n1 | . | 0 | -2 | . | 3 | .
COc1ccc(NC(=O)COC(=O)CCOc2ccccc2C)cc1Cl | . | 1 | -1 | . | 1 | .
COc1ccc(CCn2c(=N)c(C(=O)NC3CCCC3)cc3c(=O)n4cccc(C)c4nc32)cc1 | . | -3 | -4 | . | ? | .
COc1ccc(NC(=O)NC23CC4(C)CC(C)(CC(C)(C4)C2)C3)cc1OC | -6 | -1 | 1 | -20 | 0 | -3
